These results are taken from article PMC7194280 (Leukemia, 2018).

Read-outs that look alike come from different tables or passages of the source. Bounds are passed on as bounds.

Broadly, the IC50 is the midpoint of a concentration-inhibition curve. By EC50 is commonly meant the concentration needed to bring the measured effect to its halfway point.

One series has as its system MM.1S cells. It counts as in vivo.
Series [1] in a line: Pharmacokinetics in CD-1 mice. It counts as in vivo, mouse. A digest of the protocol:
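CD-1 mice received a single dose of test compound, either i.v. at 2 mg/kg or p.o. at 5 mg/kg. Plasma drug concentrations were followed over 24 h by an optimized LC-MS method. Oral bioavailability and terminal half-life were derived from these plasma profiles.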

The test system of a further series is PDIA4. As to the kind of experiment: Insulin reduction assay. It counts as biochemical. A digest of the protocol: (§1)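 The assay measured reductase activity of recombinant PDI family isoforms through insulin reduction, followed as insulin aggregation (turbidity) kinetic traces. A dose range of test compound was applied. IC50 values were extrapolated from 10-dose inhibition curves.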

In another series the test system is PDIA3. As to the kind of experiment: Insulin reduction assay. It is filed as biochemical. A digest of the protocol:
as §1

The test system of series [2] is MM cells. Description: PI sensitization of MM cell lines. It is filed as cell-based, human.
The next series has as its system PDIA6. Description: Insulin reduction assay. It is filed as biochemical. Summed up:
as §1

For series [3] the following is noted: mouse, in vivo.
Series [4] is described as follows: Stability in serum, simulated gastric and intestinal fluids. It counts as in vitro ADME.
The next series deals with Vk*MYC transgenic mice. Description: Vk*MYC transgenic mouse model of MM. It is filed as in vivo. The settings on record: 2 mg/kg i.p. days 1, 3, 5 of each week for 2 weeks; three mice; P=0.0135.
A further series has as its target PDIA1 (Homo sapiens, UniProt P07237). As to the kind of experiment: Insulin reduction assay. It is filed as biochemical. A digest of the protocol: as §1
For series [5], the system named is MM cells. Description: Single-agent anti-MM cell viability. It is filed as cell-based, human. As to conditions: read-out: EC50, single-agent anti-MM activity; 24 h of exposure. Summed up:
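Myeloma cells were seeded at 3×10^4 cells/well and exposed to test compound alone. Viability was read by CellTiter-Glo luminescence (470 nm, 1-s integration), and EC50 was derived from dose–response curves.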

In another series the test system is TXNDC5. Description: Insulin reduction assay. It is filed as biochemical. Summed up:
as §1

Series [6] can be described thus: Stability against oxidative metabolism by human liver microsomes. It counts as in vitro ADME. (In general: Liver microsomes are vesicles of endoplasmic reticulum, rich in cytochrome P450 enzymes.)
Series [7] has as its system MM.1S BzR cells. As to the kind of experiment: Effect on lenalidomide or doxorubicin cytotoxicity. It counts as cell-based.
For series [8], the system named is MM.1S BzR cells. As to the kind of experiment: Btz re-sensitization of PI-resistant MM cells. It counts as cell-based. The settings on record: screening hit, low micromolar E61.
The subject of the next series is normal cells. Description: PI sensitization in normal cells. It is filed as cell-based. The settings on record: PBMCs, WBCs, MRC-5, Wi-38, HFF, MEF; Btz and Crflz. Summed up: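 Normal human PBMCs, lymphocytes, lung (MRC-5, Wi-38) and foreskin (HFF) fibroblasts, and mouse MEF fibroblasts were seeded at 3×10^4 cells/well. Cells received 8-dose Btz or Crflz curves with or without 5 µM test compound. Viability was measured by CellTiter-Glo luminescence. Fold change = PI EC50 without / EC50 with test compound; >1 denotes sensitization, <1 protection.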

The subject of a further series is RPMI-8226 cells. Description: Effect on dexamethasone activity in dexamethasone resistant cells. It counts as cell-based. The settings on record: dexamethasone resistant RPMI-8226 cells.
Series [9] relates to MM.1S BzR cells. Description: NSG mouse xenotransplant model with MM.1S BzR cells. It is filed as in vivo. Summed up: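 Mice implanted i.v. with PI-resistant MM.1S BzR cells; test compound at 50 mg/kg i.p. daily versus vehicle, from day 21 post-implant. Read-out: Kaplan–Meier survival. In a parallel cohort, mice were sacrificed on day 49 and % CD138+ cells in bone marrow biopsies was quantified (vehicle N=8, treated N=7), compared by t-test.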

Another series concerns 20S proteasome. Description: Chymotrypsin-like activity of the 20S proteasome. It counts as biochemical.
The mark [10] stands for this setting: E64FC26 2 mg/kg i.p. 3 days/week, N=9.

Chain of PDIA1 (P07237 18-508): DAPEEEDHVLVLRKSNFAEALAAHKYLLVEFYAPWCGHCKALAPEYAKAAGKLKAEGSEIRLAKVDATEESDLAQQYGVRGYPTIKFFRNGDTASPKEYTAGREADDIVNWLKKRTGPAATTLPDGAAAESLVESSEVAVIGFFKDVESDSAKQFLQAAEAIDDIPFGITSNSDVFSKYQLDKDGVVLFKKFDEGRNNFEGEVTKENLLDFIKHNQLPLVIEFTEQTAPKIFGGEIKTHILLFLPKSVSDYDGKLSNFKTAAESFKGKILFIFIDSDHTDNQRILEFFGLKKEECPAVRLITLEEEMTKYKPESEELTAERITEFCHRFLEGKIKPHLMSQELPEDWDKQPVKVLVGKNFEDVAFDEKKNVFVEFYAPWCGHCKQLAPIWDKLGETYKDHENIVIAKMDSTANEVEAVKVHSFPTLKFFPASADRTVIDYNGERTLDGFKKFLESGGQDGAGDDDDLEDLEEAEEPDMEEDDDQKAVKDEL

Take `CC(C)C[C@H](NC(=O)[C@H](Cc1ccccc1)NC(=O)c1cnccn1)B(O)O` [Btz, bortezomib, reference compound]: the “increase in median survival over vehicle” value in the series with MM.1S cells (Btz 0.25 mg/kg i.p. 2 days/week, E64FC26 2 mg/kg i.p. 3 days/week, N=8) is 6 days.

Consider `CCCCCCCC/C=C1\C=C(C(F)(F)F)c2cc(O)c(O)cc21` [E64FC26], for which, in the series with MM.1S cells (setting [10]), the “increase in median survival over vehicle” value is 2 weeks and the “increase in median survival over vehicle (percent)” value amounted to 40%. For the same compound, the “mice alive on day 36” value with MM.1S cells (E64FC26 2 mg/kg i.p. 3 days/week, vehicle 0% (0/9)) turned out to be 100%. Also, in the series with MM.1S cells (mouse, in vivo), the “overt toxicity or body weight fluctuations” value is listed as “No overt toxicity or body weight fluctuations”. This compound also yielded an oral bioavailabilty in [1] (p.o. 5 mg/kg, i.v. 2 mg/kg) of 34%. In addition, the Cmax in [1] (read-out: maximum concentration (Cmax), single oral dose of 5 mg/kg, plasma) was roughly 400 nM. Besides, the terminal half-life in series [1] (single oral dose of 5 mg/kg) was determined as 9.5 h. In addition, in the series on PDIA4, the “inhibition of PDIA4 (qualitative)” value is on record as “inhibited”. The “inhibition of PDIA3 (qualitative)” value with PDIA3 is given as “inhibited”. In addition, the “potency relative to E61 in cellular models of PI sensitization” value with MM cells [2] is given as greater than 10 times. The “concentrations highly synergistic with PIs” value in the series with MM cells [2] (MM.1S BzR and U266 BzR cells, Btz) is on record as no less than 200 nM. Besides, in the series on MM cells [2] (cells treated with empirically determined EC10–20 of the PDI inhibitor), the “average increase in PI sensitivity” value is 6–7 fold. Also, in the series on PDIA6, the “inhibition of PDIA6 (qualitative)” value is on record as “inhibited”. Further, the “blood serum chemistry markers (toxicology)” value in series [3] is “mild thrombocytopenia and neutropenia”. For the same compound, the “stability in serum, simulated gastric and intestinal fluids, and human liver microsomes compared to E61” value in series [4] is “increased stability”. Besides, in the series on Vk*MYC transgenic mice, the “average decrease in serum M-protein” value stood at 33 ± 7.9%. The “potency relative to E61 as inhibitor of PDI activity in vitro” value on PDIA1 is greater than 50 times. Moreover, on PDIA1 (read-out: IC50 against PDIA1, insulin reduction assay), the IC50 stood at 1900 ± 100 nM. Further, the EC50 in the series with MM cells [5] turned out to be 590 nM. Besides, the “inhibition of TXNDC5 (qualitative)” value in the series with TXNDC5 is “inhibited”. In addition, the “calculated intrinsic clearance in human liver microsomes” value in series [6] was 6.22 ± 0.98 µL/min/mg.

Turning to `O=C(O)/C=C/c1ccc(O)c(O)c1` [caffeic acid, reference compound], the “enhancement of the sensitivity of MM cells to PIs (qualitative)” value in the series on MM cells [2] is on record as “failed to enhance”. The “PDI reductase activity in vitro (qualitative)” value at PDIA1 is reported as “no activity”.

In the case of `CCCCCCCCOC(=O)/C=C/c1ccc(O)c(O)c1` [E61, n-octyl caffeate], the “effect on lenalidomide or doxorubicin cytotoxicity” value in the series with MM.1S BzR cells [7] was “did not affect”. Besides, the “enhancement of Btz cytotoxicity” value with MM.1S BzR cells [8] is greater than 6 fold. Also, the “enhancement of the cytotoxic effects of PIs in normal cells” value with normal cells was “failed to enhance”. In the series with RPMI-8226 cells, the “effect on dexamethasone activity” value is recorded as “no effect”. The “IC50 in vitro (PDI assay, qualitative)” value against PDIA1 is reported as “high micromolar”. For the same compound, the “number of CD138+ MM cells in bone marrow” value in the series with MM.1S BzR cells [9] (50 mg/kg i.p. daily, sacrificed on day 49, P=0.007) is listed as “significant reduction”. Further, the “treated mice that never reached the survival endpoint” value in the series on MM.1S BzR cells [9] (50 mg/kg/day i.p.) is reported as 4 of the 11. Also, in the series on MM.1S BzR cells [9] (50 mg/kg/day i.p., continuous dosing, vehicle 51 days), the median survival is reported as 62 days. In addition, the “prolongation of median survival” value in the series with MM.1S BzR cells [9] (50 mg/kg/day i.p., continuous dosing, vs vehicle, N=11) came to 11 days. The “tolerability (overt signs of distress, body weight)” value in the series on MM.1S BzR cells [9] (continuous dosing for 40+ days, 50 mg/kg/day i.p.) is “well tolerated”. Besides, the EC50 with MM cells [5] worked out at 18300 nM. Also, in series [6], the “calculated intrinsic clearance in human liver microsomes” value was 97.6 ± 6.0 µL/min/mg. In the series with 20S proteasome, the “inhibition of chymotrypsin-like activity of the 20S proteasome” value was “did not inhibit”.

Turning to PACMA 31 [reference compound], the “inhibition of PDIA4 (qualitative)” value in the series on PDIA4 is listed as “inhibited”. The “inhibition of PDIA3 (qualitative)” value in the series on PDIA3 was “failed to inhibit”. In addition, the “inhibition of PDIA6 (qualitative)” value in the series with PDIA6 is given as “inhibited”. Moreover, the “inhibition of TXNDC5 (qualitative)” value in the series on TXNDC5 is “inhibited”.
